In article PMC6210075 (ACS Omega, 2018):
Values after ≈ are worked out from the molar mass of the structure shown.

Columns and labels:
FAAH = target: T1, FAAH (Mus musculus, UniProt O08914); type: in vivo; conditions: mice, 1 mg/kg i.p. in DMSO, 4 h after dosing
T1 sequence (O08914 1-579): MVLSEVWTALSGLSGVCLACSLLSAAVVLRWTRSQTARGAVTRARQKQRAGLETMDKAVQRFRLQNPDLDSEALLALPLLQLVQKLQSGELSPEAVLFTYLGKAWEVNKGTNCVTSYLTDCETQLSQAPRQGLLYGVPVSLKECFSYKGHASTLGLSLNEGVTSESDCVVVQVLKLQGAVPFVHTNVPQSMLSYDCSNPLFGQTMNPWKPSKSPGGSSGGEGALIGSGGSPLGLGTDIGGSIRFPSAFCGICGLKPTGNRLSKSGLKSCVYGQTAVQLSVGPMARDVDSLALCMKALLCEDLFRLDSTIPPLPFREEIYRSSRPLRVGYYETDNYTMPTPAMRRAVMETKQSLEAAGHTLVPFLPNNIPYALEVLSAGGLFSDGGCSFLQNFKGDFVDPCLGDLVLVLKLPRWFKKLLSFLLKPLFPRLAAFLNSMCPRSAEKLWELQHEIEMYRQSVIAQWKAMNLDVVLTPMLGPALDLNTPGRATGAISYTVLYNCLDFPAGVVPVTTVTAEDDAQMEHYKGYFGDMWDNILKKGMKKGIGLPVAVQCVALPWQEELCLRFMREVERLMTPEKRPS
Method in brief: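 Male Swiss Webster mice got test compound in 20 μL DMSO i.p. and were killed 4 h later. Tissue was homogenized about fivefold by weight in 20 mM phosphate, pH 7.4, 5 mM EDTA, then diluted 1000-fold (liver) or 100-fold (brain) in 100 mM phosphate, pH 8.0, 0.1% BSA. OMP (100 μM final) hydrolysis was read by fluorescence (303/394 nm) for 10 min, normalized to BCA protein, and expressed as % of vehicle.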

Water solubility = type: physicochemical; conditions: DI water, 37 °C, thermodynamic from solid
Method in brief: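 2–5 mg of solid was shaken in water for 2 days at 37 °C. The solution was filtered through PTFE, diluted twofold in MeOH containing 15 nM B-12, and quantified by LC/MS/MS.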

human sEH = target: T2, human sEH (Homo sapiens, UniProt P34913); assay: FRET-based displacement assay for inhibitor dissociation from sEH; type: binding
T2 sequence (P34913 1-555): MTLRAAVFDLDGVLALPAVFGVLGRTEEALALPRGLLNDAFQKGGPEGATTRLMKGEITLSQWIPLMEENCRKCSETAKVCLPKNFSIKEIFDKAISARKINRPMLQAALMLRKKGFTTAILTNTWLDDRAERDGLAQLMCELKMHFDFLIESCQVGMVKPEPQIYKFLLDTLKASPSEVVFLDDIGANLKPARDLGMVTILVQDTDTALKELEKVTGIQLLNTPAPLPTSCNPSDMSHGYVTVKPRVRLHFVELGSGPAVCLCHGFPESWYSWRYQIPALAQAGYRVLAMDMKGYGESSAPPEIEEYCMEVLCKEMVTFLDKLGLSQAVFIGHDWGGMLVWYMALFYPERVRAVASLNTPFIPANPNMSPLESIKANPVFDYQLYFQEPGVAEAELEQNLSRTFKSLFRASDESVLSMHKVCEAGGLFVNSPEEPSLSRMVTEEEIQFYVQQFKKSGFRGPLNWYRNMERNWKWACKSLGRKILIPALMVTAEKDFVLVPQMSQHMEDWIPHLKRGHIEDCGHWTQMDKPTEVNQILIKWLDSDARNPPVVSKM

[1] = Cassette dosing pharmacokinetics in mice; type: in vivo; conditions: male, Swiss Webster, mouse, whole blood, po, 1 mg/kg
Method in brief: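 Test compounds were given as a cassette cocktail at 1 mg/kg each, p.o. in PEG300, to groups of 4 rats or 4 mice. Blood was taken by tail vein at set intervals and group averages were used.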

rat sEH = target: T3, rat sEH (Rattus norvegicus, UniProt P80299); assay: sEH fluorescent inhibition assay, recombinant rat sEH; type: biochemical
T3 sequence (P80299 1-554): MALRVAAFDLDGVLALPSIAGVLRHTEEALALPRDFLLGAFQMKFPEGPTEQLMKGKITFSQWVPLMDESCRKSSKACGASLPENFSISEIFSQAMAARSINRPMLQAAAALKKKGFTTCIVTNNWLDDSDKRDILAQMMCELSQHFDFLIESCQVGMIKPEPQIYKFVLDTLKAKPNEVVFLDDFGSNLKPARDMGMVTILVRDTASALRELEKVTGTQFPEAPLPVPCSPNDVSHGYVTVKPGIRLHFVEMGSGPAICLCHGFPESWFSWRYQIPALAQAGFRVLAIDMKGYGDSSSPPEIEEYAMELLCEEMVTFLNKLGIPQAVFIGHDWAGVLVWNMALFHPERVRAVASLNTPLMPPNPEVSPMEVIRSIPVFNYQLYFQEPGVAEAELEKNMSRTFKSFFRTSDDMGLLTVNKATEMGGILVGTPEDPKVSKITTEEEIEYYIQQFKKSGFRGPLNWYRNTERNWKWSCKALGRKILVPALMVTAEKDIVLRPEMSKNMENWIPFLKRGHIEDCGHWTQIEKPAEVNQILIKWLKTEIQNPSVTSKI

| Structure (SMILES) | residual brain FAAH activity, % of control (FAAH; brain) | residual liver FAAH activity, % of control (FAAH; liver) | solubility at 2 days (Water solubility) | t1/2 (half-life on the enzyme) (human sEH; human sEH) | koff (human sEH; read-out: koff × 10^–3) | AUC [1] | Cmax [1] | IC50 (rat sEH) |
| --- | --- | --- | --- | --- | --- | --- | --- | --- |
| O=C(Nc1cccnc1)N1CCC(Cc2cccc(Oc3ccc(C(F)(F)F)cn3)c2)CC1 [PF-3845, reference compound] | 0.2 ± 0.1% | 22 ± 2% |  |  |  |  |  |  |
| O=C(Nc1ccc(C(F)(F)F)cc1F)N1CCC(Cc2cccc(Oc3ccc(C(F)(F)F)cn3)c2)CC1 [compound 18] |  |  | 2.8 nM (≈ 1.52 ng/mL) | 4.4 min | 2.7 s⁻¹ | 410 nM·h | 0.037 µM | 0.24 µM |
